According to ChEMBL document CHEMBL1143101, “Understanding the cardioprotective effects of flavonols: discovery of relaxant flavonols without antioxidant activity” (J Med Chem, 2008):

Columns and labels:
[1] = test system: Aorta; assay: DPPH scavenging activity in Sprague-Dawley rat thoracic aorta at 100 uM relative to control; format: functional
How it was run: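 Cell-free DPPH radical scavenging. Flavonol in DMSO mixed 1:1 with 0.1 mM DPPH in methanol, 10 min at room temperature in the dark, absorbance read at 560 nm. Level = (A flavonol/A DPPH) × 100, as % of vehicle.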

[2] = test system: Aorta; assay: Antioxidant activity in Sprague-Dawley rat thoracic aorta assessed as superoxide levels at 10 uM by lucigenin-enhanced chemiluminescence assay relative to control; format: functional
How it was run: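 Male Sprague-Dawley aortic rings incubated 45 min at 37 °C, pH 7.4, in Krebs-HEPES with DETCA 3 mM (inactivates SOD), NADPH 100 µM and flavonol 10 µM (DMSO 1%). Rings then moved to wells containing lucigenin 50 µM and NADPH 100 µM, and photon emission counted. Counts normalized to dry tissue weight (dried 48 h, 65 °C), expressed as % of vehicle; n = rats.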

[3] = test system: Aorta; assay: Vascular activity in KPSS precontracted Sprague-Dawley rat thoracic aorta assessed as endothelium dependent relaxation; format: functional, tissue-based; set-up: Activity: concentration or dose not given beside the values; conditions: for EC50: Rattus norvegicus, Sprague-Dawley, Thoracic aorta
[4] = test system: Aorta; assay: Vasorelaxant activity against U46619-induced contraction in endothelium-intact Sprague-Dawley rat thoracic aorta; format: functional, tissue-based; set-up: Activity: scale not given: the % may be the effect or the level left; conditions: for EC50: Rattus norvegicus, Sprague-Dawley, Thoracic aorta
[5] = test system: Aorta; assay: Vasorelaxant activity against U46619-induced contraction in endothelium-denuded Sprague-Dawley rat thoracic aorta; format: functional, tissue-based; set-up: Activity: scale not given: the % may be the effect or the level left; conditions: for EC50: Rattus norvegicus, Sprague-Dawley, Thoracic aorta
[6] = test system: Aorta; assay: Vasorelaxant activity against KCl-induced contraction in endothelium-denuded Sprague-Dawley rat thoracic aorta; format: functional, tissue-based; set-up: Activity: scale not given: the % may be the effect or the level left; conditions: for EC50: Rattus norvegicus, Sprague-Dawley, Thoracic aorta
[7] = test system: Aorta; assay: Vasorelaxant activity against KCl-induced contraction in endothelium-intact Sprague-Dawley rat thoracic aorta; format: functional, tissue-based; set-up: Activity: scale not given: the % may be the effect or the level left; conditions: for EC50: Rattus norvegicus, Sprague-Dawley, Thoracic aorta
[8] = test system: Aorta; assay: Effect on acetylcholine-induced vasorelaxation in pyrogallol exposed Sprague-Dawley rat thoracic aorta; format: functional, tissue-based; set-up: Activity: scale not given: the % may be the effect or the level left; conditions: for EC50: Rattus norvegicus, Sprague-Dawley, Thoracic aorta
How it was run: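 Endothelium-intact male Sprague-Dawley aortic rings in organ baths with nifedipine 30 nM. Pretreated 20 min with pyrogallol 30 µM, alone or with flavonol 30 µM (15% DMSO/85% methanol), or vehicle. Rings precontracted with U46619 1–10 nM to about 50% of the 123 mM KCl response, then cumulative acetylcholine curves run. Relaxation given as % of precontraction; mean ± SEM, n = rats.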

[9] = test system: Aorta; assay: Effect on acetylcholine-induced vasorelaxation in xanthine/xanthine oxidase exposed Sprague-Dawley rat thoracic aorta; format: functional, tissue-based; set-up: Activity: scale not given: the % may be the effect or the level left; conditions: for EC50: Rattus norvegicus, Sprague-Dawley, Thoracic aorta
How it was run: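 Aortic rings incubated with xanthine oxidase 0.016 U/mL for 30 min, then flavonol 30 µM for 20 min, then xanthine 100 µM for 10 min. Rings then precontracted with U46619 and cumulative acetylcholine concentration-response curves recorded. Relaxation given as % of U46619 precontraction; mean ± SEM, n = rats.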

Row | SMILES | EC50 [3] | EC50 [4] | EC50 [5] | EC50 [6] | EC50 [7] | EC50 [8] | EC50 [9] | Activity [1] | Activity [2] | Activity [3] | Activity [4] | Activity [5] | Activity [6] | Activity [7] | Activity [8] | Activity [9]
1 | CC(C)(C)c1cc(-c2oc3ccccc3c(=O)c2O)ccc1O | 4.68 µM | – | – | – | – | – | – | 26% | 108% | 38% | – | – | – | – | – | –
2 | COc1cccc(-c2oc3ccccc3c(=O)c2O)c1 | 7.08 µM | 3.02 µM | 3.72 µM | 8.91 µM | 7.76 µM | – | – | 71% | 74% | 79% | 101% | 93% | 86% | 87% | – | –
3 | CC(C)(C)c1ccc(-c2oc3ccccc3c(=O)c2O)cc1 | – | – | – | – | – | – | – | 71% | 111% | 10% | – | – | – | – | – | –
4 | O=c1c(O)c(-c2cccc(C(F)(F)F)c2)oc2ccccc12 | 115 µM | – | – | – | – | – | – | 89% | 80% | 23% | – | – | – | – | – | –
5 | COc1ccc(-c2oc3ccccc3c(=O)c2O)cc1 | – | – | – | – | – | – | – | 51% | 89% | 16% | – | – | – | – | – | –
6 | O=c1c(O)c(-c2cccc(Cl)c2)oc2ccccc12 | 6.76 µM | – | – | – | – | – | – | 87% | 75% | 53% | – | – | – | – | – | –
7 | O=c1c(O)c(-c2ccc(C(F)(F)F)cc2)oc2ccccc12 | – | – | – | – | – | – | – | 90% | 85% | 6% | – | – | – | – | – | –
8 | O=c1c(O)c(-c2ccc(O)c(C(F)(F)F)c2)oc2ccccc12 | 16.6 µM | – | – | – | – | – | – | 26% | 109% | 77% | – | – | – | – | – | –
9 | COc1cc(-c2oc3ccccc3c(=O)c2O)ccc1O | 4.47 µM | 0.871 µM | 1.66 µM | 5.62 µM | 4.79 µM | 0.275 µM | 0.0891 µM | 24% | 106% | 98% | 101% | 100% | 93% | 100% | 42% | 62%
10 | Cc1cccc(-c2oc3ccccc3c(=O)c2O)c1 | 74.1 µM | – | – | – | – | – | – | 80% | 85% | 37% | – | – | – | – | – | –
11 | Cc1ccc(-c2oc3ccccc3c(=O)c2O)cc1 | – | – | – | – | – | – | – | 76% | 101% | 13% | – | – | – | – | – | –

The next lines start with results.

Row | EC50 [3] | EC50 [4] | EC50 [5] | EC50 [6] | EC50 [7] | EC50 [8] | EC50 [9] | SMILES | Activity [1] | Activity [2] | Activity [3] | Activity [4] | Activity [5] | Activity [6] | Activity [7] | Activity [8] | Activity [9]
12 | 2.51 µM | – | – | – | – | – | – | O=c1c(O)c(-c2ccc(O)c(Br)c2)oc2ccccc12 | 23% | 96% | 100% | – | – | – | – | – | –
13 | 3.24 µM | – | – | – | – | – | – | O=c1c(O)c(-c2cccc(O)c2)oc2ccccc12 | 87% | 78% | 98% | – | – | – | – | – | –
14 | 4.68 µM | 1.66 µM | 3.16 µM | 5.5 µM | 5.13 µM | – | – | O=c1c(O)c(-c2ccc(O)cc2)oc2ccccc12 | 32% | 74% | 99% | 100% | 102% | 92% | 95% | – | –
15 | 4.37 µM | – | – | – | – | – | – | Cc1cc(-c2oc3ccccc3c(=O)c2O)ccc1O | 25% | 105% | 98% | – | – | – | – | – | –
16 | 8.13 µM | – | – | – | – | – | – | O=c1c(O)c(-c2ccc(Cl)cc2)oc2ccccc12 | 93% | 100% | 37% | – | – | – | – | – | –
17 | 7.59 µM | – | – | – | – | – | – | O=c1c(O)c(-c2ccccc2)oc2ccccc12 [FLAVONOL] | 83% | 70% | 91% | – | – | – | – | – | –
18 | 5.01 µM | 1.35 µM | 3.02 µM | 6.31 µM | 5.5 µM | 0.0646 µM | 0.055 µM | O=c1c(O)c(-c2ccc(O)c(O)c2)oc2ccccc12 | 36% | 27% | 102% | 101% | 100% | 100% | 100% | 81% | 84%
